Consider four compounds from ChEMBL document CHEMBL1139366, “Non-peptide macrocyclic histone deacetylase inhibitors” (J Med Chem, 2009).

One experiment has as its system SK-MES-1. The experiment in a line: Cytotoxicity against human SKMES1 cells after 72 hrs by trypan blue exclusion assay. Particulars: SK-MES-1, 72 h. It is filed as functional, cell-based.
For the next experiment, the system named is DU-145. The experiment is described as follows: Cytotoxicity against human DU145 cells after 72 hrs by trypan blue exclusion assay. The experiment is classed as functional, cell-based. Particulars: DU-145, 72 h. The method in brief: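 DU-145 prostate cancer cells kept in recommended complete medium at 37 °C, 5% CO₂, passaged 24 h before dosing. Compounds taken from 10 mM DMSO stocks and diluted in DMSO plus fresh medium, final DMSO 0.1%; control wells got fresh medium only. Viability read by trypan blue staining after 72 h. EC₅₀ = concentration giving 50% loss of viability, from duplicate of four simultaneous experiments.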

Experiment [1] is described as follows: Cytotoxicity against human primary lung fibroblasts after 72 hrs by trypan blue exclusion assay. The experiment is classed as ADME, cell-based. Particulars: Fibroblast.
The target of experiment [2] is T1, Protein deacetylase HDAC6 (Homo sapiens, UniProt Q9UBN7).
T1 sequence (Q9UBN7 whole entry): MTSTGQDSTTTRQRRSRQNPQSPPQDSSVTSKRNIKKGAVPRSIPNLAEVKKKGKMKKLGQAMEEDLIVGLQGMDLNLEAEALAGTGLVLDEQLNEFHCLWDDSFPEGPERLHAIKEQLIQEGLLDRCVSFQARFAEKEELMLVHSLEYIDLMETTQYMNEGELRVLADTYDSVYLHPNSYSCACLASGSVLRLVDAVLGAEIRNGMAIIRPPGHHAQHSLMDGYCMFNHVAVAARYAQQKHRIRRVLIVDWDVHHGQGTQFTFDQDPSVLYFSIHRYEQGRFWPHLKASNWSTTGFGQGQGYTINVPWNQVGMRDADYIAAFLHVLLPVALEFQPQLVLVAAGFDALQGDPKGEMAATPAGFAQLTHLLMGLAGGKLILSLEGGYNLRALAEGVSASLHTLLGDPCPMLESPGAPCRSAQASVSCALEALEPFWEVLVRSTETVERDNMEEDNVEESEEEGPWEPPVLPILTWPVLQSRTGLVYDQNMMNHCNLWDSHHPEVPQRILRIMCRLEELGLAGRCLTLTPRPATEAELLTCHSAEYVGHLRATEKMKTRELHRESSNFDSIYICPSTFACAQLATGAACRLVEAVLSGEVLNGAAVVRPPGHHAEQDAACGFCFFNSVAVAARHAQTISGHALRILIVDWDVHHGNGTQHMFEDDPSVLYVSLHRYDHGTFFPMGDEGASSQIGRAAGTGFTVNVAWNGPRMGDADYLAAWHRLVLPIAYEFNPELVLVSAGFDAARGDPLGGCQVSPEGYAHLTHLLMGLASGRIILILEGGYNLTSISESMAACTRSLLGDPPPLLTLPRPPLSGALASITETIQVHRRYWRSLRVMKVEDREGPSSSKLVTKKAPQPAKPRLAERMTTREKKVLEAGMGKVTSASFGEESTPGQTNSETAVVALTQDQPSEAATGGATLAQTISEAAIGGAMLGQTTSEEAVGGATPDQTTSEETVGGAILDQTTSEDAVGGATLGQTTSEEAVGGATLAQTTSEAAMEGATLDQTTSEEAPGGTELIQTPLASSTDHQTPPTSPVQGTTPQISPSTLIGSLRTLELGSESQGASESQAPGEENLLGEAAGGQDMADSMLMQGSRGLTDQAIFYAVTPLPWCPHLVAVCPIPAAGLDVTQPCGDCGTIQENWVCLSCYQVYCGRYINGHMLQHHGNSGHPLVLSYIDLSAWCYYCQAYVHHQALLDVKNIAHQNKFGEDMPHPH
The experiment in a line: Inhibition of HDAC6 from human HeLa cells nuclear extract by cell free fluorimetric assay.

Another experiment deals with HMEC. The experiment is described as follows: Cytotoxicity against HMEC after 72 hrs by trypan blue exclusion assay. The experiment is classed as ADME, cell-based. Particulars: Homo sapiens.
For another experiment, the system named is NCI-H69. The experiment is described as follows: Cytotoxicity against human NCI-H69 cells after 72 hrs by trypan blue exclusion assay. It is filed as functional, cell-based. Particulars: NCI-H69, 72 h.
The target in experiment [3] is Histone deacetylase (HDAC1 and HDAC2) (Homo sapiens, UniProt Q13547+Q92769). The experiment is described as follows: Inhibition of HDAC1/2 from human HeLa cells nuclear extract by cell free fluorimetric assay. The experiment is classed as cell-based.
The next experiment deals with T2, Histone deacetylase 8 (Homo sapiens, UniProt Q9BY41).
T2 sequence (Q9BY41 whole entry): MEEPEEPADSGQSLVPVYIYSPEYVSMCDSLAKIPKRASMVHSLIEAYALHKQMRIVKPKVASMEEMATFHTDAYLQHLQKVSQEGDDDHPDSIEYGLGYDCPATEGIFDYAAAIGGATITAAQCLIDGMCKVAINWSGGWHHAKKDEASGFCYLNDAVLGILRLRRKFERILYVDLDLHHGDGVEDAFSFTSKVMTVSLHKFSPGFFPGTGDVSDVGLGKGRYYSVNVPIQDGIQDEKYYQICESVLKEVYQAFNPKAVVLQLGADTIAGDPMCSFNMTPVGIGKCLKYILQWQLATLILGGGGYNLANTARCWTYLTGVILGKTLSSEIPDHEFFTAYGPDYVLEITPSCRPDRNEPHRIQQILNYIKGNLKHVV
The experiment is described as follows: Inhibition of HDAC8 from human HeLa cells nuclear extract by cell free fluorimetric assay.

As a reminder, the EC50 is the midpoint of the concentration-response curve. What is called IC50 is the point on the concentration scale where inhibition reaches its midpoint. Low readings indicate higher potency, high ones lower potency. Consider `CC[C@H]1OC(=O)[C@H](C)[C@@H](O)[C@H](C)[C@@H](O[C@@H]2O[C@H](C)C[C@H](N(C)Cc3ccc(-c4cn(CCCCCCC(=O)NO)nn4)cc3)[C@H]2O)[C@](C)(OC)C[C@@H](C)C(=O)[C@H](C)[C@@H](O)[C@]1(C)O`, for which the concentration for a half-maximal effect (EC50) in the experiment with SK-MES-1 was 1280 nM; in the experiment on DU-145, 1050 nM; in experiment [1] it was above 10000 nM; in the experiment with HMEC, above 10000 nM; in the experiment on NCI-H69, 1490 nM. Besides, the IC50 in experiment [2] came to 148 nM; in experiment [3], 1.9 nM.
Regarding `CC[C@H]1OC(=O)[C@H](C)[C@@H](O[C@H]2C[C@@](C)(OC)[C@@H](O)[C@H](C)O2)[C@H](C)[C@@H](O[C@@H]2O[C@H](C)C[C@H](N(C)Cc3ccc(-c4cn(CCCCCCC(=O)NO)nn4)cc3)[C@H]2O)[C@](C)(OC)C[C@@H](C)C(=O)[C@H](C)[C@@H](O)[C@]1(C)O`, the EC50 was 1330 nM in the experiment on SK-MES-1; 1120 nM in the experiment on DU-145; above 10000 nM in experiment [1]; above 10000 nM in the experiment with HMEC; 1450 nM with NCI-H69. Also, the IC50 amounted to 89.3 nM in experiment [2] and 4.1 nM in experiment [3].
With `CC[C@H]1OC(=O)[C@H](C)[C@@H](O)[C@H](C)[C@@H](O[C@@H]2O[C@H](C)C[C@H](N(C)Cc3ccc(-c4cn(CCCCCCC(=O)NO)nn4)cc3)[C@H]2O)[C@](C)(O)C[C@@H](C)CN(C)[C@H](C)[C@@H](O)[C@]1(C)O`, the half-maximal effective concentration (EC50) in the experiment with SK-MES-1 was 2560 nM; with DU-145, 1970 nM; in experiment [1] it was above 10000 nM; in the experiment with HMEC, above 10000 nM; with NCI-H69, 3010 nM. Besides, the half-inhibitory concentration (IC50) in experiment [2] is 117 nM; in experiment [3] it was 10.6 nM; against Histone deacetylase 8, 1020 nM.
Turning to `CC[C@H]1OC(=O)[C@H](C)[C@@H](O[C@H]2C[C@@](C)(OC)[C@@H](O)[C@H](C)O2)[C@H](C)[C@@H](O[C@@H]2O[C@H](C)C[C@H](N(C)Cc3ccc(-c4cn(CCCCCCC(=O)NO)nn4)cc3)[C@H]2O)[C@](C)(O)C[C@@H](C)CN(C)[C@H](C)[C@@H](O)[C@]1(C)O`, the concentration giving a half-maximal response (EC50) with SK-MES-1 was 2330 nM; with DU-145, 1880 nM; in experiment [1] it was above 10000 nM; in the experiment with HMEC it was above 10000 nM; in the experiment with NCI-H69, 3450 nM. Further, the results for the IC50 (in experiment [2]; in experiment [3]; on Histone deacetylase 8) were 78 nM, 13.9 nM and 994 nM, respectively.
